This is a sample that favours compounds with a hit; in the whole collection about 3.3% have one here.
GAA850 FXN act: frataxin GAA850 promoter activation | HEK293 lucGAA850 FXN promoter luciferase reporter, 24 h; percent of 10 µM SAHA response | activation, % at 6 µM | 0.56% of 360,000 active | AID 540364;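 active means activation above the average of all compounds screened plus 3 SD, cutoff fixed separately per campaign, cut at about 7.5% in these data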;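 further: 0% = DMSO wells and 100% = 10 µM SAHA wells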
STAT3 activator: activators of IL-6 induced STAT3 signaling. U3A cells, IL-6 STAT3-luciferase reporter, luminescence; 100% = signal with IL-6 EC80 alone. activation (% of control), % at 5.6 µM. 0.91% of 190,000 active;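 active means activation above the screen-wide mean of compound activation plus 3 SD, cut at about 130% in these data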;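 further: 0% = background luminescence of wells with medium and substrate only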
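Material: STAT1-lacking human U3A cells, STAT3 luciferase reporter | Benchmarks: IL-6-only wells as 100% reference | Probe or stimulus: IL-6 (33 ng/mL) | Timing: Compound 1 h, then IL-6 6 h at 37 °C | Detection: Luminescence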
ABCB6 inh MLPCN: human ABCB6 transporter inhibition | Q9NP58 | K562-ABCB6 porphyrin accumulation, flow cytometry, 1 h; hits give low values | fluorescence ratio to DMSO, % at 10 µM | 0.19% of 360,000 active | AID 602162;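 active means fluorescence ratio to DMSO below 75%, the collection mean minus 3 SD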;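 further: signal is porphyrin accumulated inside mitochondria; 100% equals median channel fluorescence of DMSO control wells; lower ratio means ABCB6 inhibition with less porphyrin fluorescence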
AHR act: activators of human aryl hydrocarbon receptor. AHR-responsive luciferase reporter cells, luminescence. activation, % at 5 µM. 2.5% of 320,000 active. AID 2796; in the data active means activation above about 47%;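 further: 0% = vehicle wells and 100% = reference agonist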
Starred values were filed as active, the others as inactive.

What do the screens show for `O=C(Nc1ccc2c(c1)OCO2)c1ccc[n+]([O-])c1`?
GAA850 FXN act: 1.0; STAT3 activator: 101.9; ABCB6 inh MLPCN: 90.0; AHR act: 48.3*

What do the screens show for `COCCNC(=S)N/N=C(\C)c1ccc2cc(OC)ccc2c1`?
GAA850 FXN act: 1.4; STAT3 activator: 91.9; ABCB6 inh MLPCN: 100.0; AHR act: 27.3

What do the screens show for `COc1ccc(C(=O)N=c2sc3ccccc3n2C)cc1`?
GAA850 FXN act: 5.3; STAT3 activator: 134.2*; ABCB6 inh MLPCN: 93.0; AHR act: 36.8

What do the screens show for `NC(=O)c1cc([N+](=O)[O-])c(Cl)cc1NCc1cccnc1`?
GAA850 FXN act: 5.0; ABCB6 inh MLPCN: 98.0; AHR act: 58.4*

How did Cc1[nH]c2ccccc2c1-c1csc(NC(=O)CSCCO)n1 do in these assays?
GAA850 FXN act: 0.8; STAT3 activator: 93.6; ABCB6 inh MLPCN: 99.0; AHR act: 49.8*

Results for C/C(=N\Nc1nc(C)cc(-c2ccccc2)n1)c1ccc(C)o1 ?
GAA850 FXN act: 0.0; STAT3 activator: 94.4; ABCB6 inh MLPCN: 97.0; AHR act: 47.1*

How did O=C(Nc1ccccc1)c1cc(Cl)nc2ccccc12 do in these assays?
GAA850 FXN act: 0.2; STAT3 activator: 98.3; ABCB6 inh MLPCN: 95.0; AHR act: 49.2*

Results for Nc1[nH]n(-c2ccccc2)c(=O)c1N=Nc1ccc2ncsc2c1 ?
GAA850 FXN act: -1.1; ABCB6 inh MLPCN: 88.0; AHR act: 56.4*

Results for CCCSc1nc2cc(S(=O)(=O)N3CCOCC3)ccc2n1CC ?
GAA850 FXN act: 2.1; ABCB6 inh MLPCN: 95.0; AHR act: 8.1

How did COc1ccc(C(=O)NC(=S)NCc2cccnc2)cc1[N+](=O)[O-] do in these assays?
GAA850 FXN act: 1.7; STAT3 activator: 102.0; ABCB6 inh MLPCN: 78.0; AHR act: 76.4*

How did COC(=O)[C@H](Cc1ccccc1)NS(=O)(=O)c1ccc(F)cc1Br do in these assays?
GAA850 FXN act: 0.9; ABCB6 inh MLPCN: 100.0

How did CN=c1sc(C(=O)Nc2ccccc2)c(C)n1C do in these assays?
GAA850 FXN act: -1.4; STAT3 activator: 90.7; ABCB6 inh MLPCN: 100.0; AHR act: 71.5*

How did Fc1cc(F)c2nc(Nc3nc4cc5c(cc4s3)OCO5)sc2c1 do in these assays?
GAA850 FXN act: 4.1; STAT3 activator: 108.2; ABCB6 inh MLPCN: 93.0; AHR act: 38.4

Results for COc1ccccc1/C=C\C=N\NC(=O)CCn1nnc2ccccc21 ?
GAA850 FXN act: 4.1; STAT3 activator: 100.9; ABCB6 inh MLPCN: 104.0; AHR act: 74.1*

What do the screens show for `CN1CCN(c2ncnc3sc(-c4ccccc4)cc23)CC1`?
GAA850 FXN act: 3.8; STAT3 activator: 119.1; ABCB6 inh MLPCN: 96.0; AHR act: 54.6*

How did CCN(CC)C(=O)C1=C(C)N(Cc2ccc(OC)cc2)C(=O)C(CC(=O)NCCc2ccccn2)C1 (stereo not given) do in these assays?
GAA850 FXN act: 2.7; ABCB6 inh MLPCN: 100.0

Results for C=CCn1cccc(C(=O)Nc2cc(OC)ccc2OC)c1=O ?
GAA850 FXN act: 2.8; STAT3 activator: 89.1; ABCB6 inh MLPCN: 97.0; AHR act: 59.6*

What do the screens show for `Nc1nc(NCCc2ccccc2)nc(NCc2ccccc2)c1[N+](=O)[O-]`?
GAA850 FXN act: 2.3; ABCB6 inh MLPCN: 98.0; AHR act: -1.3

Results for CN(C)c1nc(OCCOC(=O)Nc2ccc(Cl)cc2Cl)nc(N(C)C)n1 ?
GAA850 FXN act: -0.1; STAT3 activator: 100.1; ABCB6 inh MLPCN: 98.0; AHR act: -1.8

What do the screens show for `CCC(C)(C)NC(=O)CN(Cc1ccccc1)C(=O)CCC(=O)Nc1nccs1`?
GAA850 FXN act: 1.8; ABCB6 inh MLPCN: 94.0; AHR act: -1.4

Results for COc1cc2c(cc1NC(=O)CSc1nnc(Cc3cccs3)n1C)oc1ccccc12 ?
GAA850 FXN act: -0.7; STAT3 activator: 112.9; ABCB6 inh MLPCN: 110.0; AHR act: 47.1*

What do the screens show for `O=c1[nH]c2cc3c(cc2cc1CN(Cc1cccnc1)C(=S)NCc1ccco1)OCCO3`?
GAA850 FXN act: -0.9; STAT3 activator: 108.2; ABCB6 inh MLPCN: 97.0; AHR act: 27.9

How did O=C1CN(C(=O)CSc2nncs2)c2ccccc2N1 do in these assays?
GAA850 FXN act: 1.3; STAT3 activator: 103.8; ABCB6 inh MLPCN: 98.0; AHR act: -0.4

What do the screens show for `CC1CCCC(C)N1C(=O)COC(=O)c1cccs1` (stereo not given)?
GAA850 FXN act: 2.4; ABCB6 inh MLPCN: 98.0; AHR act: 0.1

What do the screens show for `CN(Cc1ccc(Cl)s1)C(=O)CN1C(=O)N(C)C2(CCCCC2)C1=O`?
GAA850 FXN act: 2.9; ABCB6 inh MLPCN: 98.0

What do the screens show for `CCOC(=O)C1=C(C)NC(=O)NC1c1ccc(N2CCC(c3ccccc3)=N2)cc1` (stereo not given)?
GAA850 FXN act: -4.4; STAT3 activator: 108.3; ABCB6 inh MLPCN: 155.0; AHR act: 57.0*

What do the screens show for `O=C(Nc1ncc2c(n1)-c1ccccc1OC2)c1ccc(F)cc1`?
GAA850 FXN act: -2.4; STAT3 activator: 81.5; ABCB6 inh MLPCN: 102.0; AHR act: 55.5*
